Measured values as given in PubChem BioAssay AID1267 (The Scripps Research Institute Molecular Screening Center, 2008).
Among all 1,200 compounds or so, about 770 (64%) were called active.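 Rule for the calls: active = percent activation of the STAT3 luciferase reporter above a set limit taken from the earlier primary screen (cut at about 130% in these data); inactive = the rest.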 The set was probably picked from earlier hits. Only a sample is shown.

Assay: STAT3 reporter potentiators, retest of hits, confirmation, U3A cells, luciferase, luminescence (AID 1267);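 note: 0% = background signal of medium plus substrate and 100% = median of IL-6 with DMSO wells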
Settings: IL-6 potentiation, at 5.7 µM, stronger effect = higher value, 100 means same as IL-6 alone, U3A cells lack STAT1
How it was run: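 Replicates: triplicate / Test system: STAT1-null U3A cells carrying STAT3-luciferase reporter / Measured by: luciferase reporter luminescence / Dosing: single nominal compound dose of 5.7 µM / Benchmarks: high control IL-6 plus DMSO wells, media-only background wells / Probe or stimulus: IL-6 stimulus at 33 ng/mL final / Times: 1 h pretreatment, 6 h IL-6, 37 °C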

Potentiation (% of control), inactive:
COC(=O)c1[nH]c2ccccc2c1NS(=O)(=O)c1ccc(OC)cc1OC 116%
O=C(Cc1c[nH]c2ccccc12)OCCOC(=O)Cc1c[nH]c2ccccc12 121%
O=[N+]([O-])c1ccc(N2CCN(S(=O)(=O)c3ccc4ccccc4c3)CC2)cc1NCc1ccco1 123%
O=C(O)CS/C(=C\c1ccc(F)cc1)c1nc2ccccc2s1 132%
Fc1ccc2nc(-c3ccccc3)nc(SCc3nnc(-c4ccccc4)o3)c2c1 132%
COc1ccc(NC(=O)ON=C2c3ccccc3-c3ccccc32)cc1 121%
O=C(NCc1ccco1)c1cccn2c(=O)c3c4c(sc3nc12)CCCC4 128%
COc1ccc(/C=N/Nc2ncnc3sc4c(c23)CCCC4)cc1O 114%
COc1ccccc1N1CCN(C(=O)c2cc3c(-c4ccc(Cl)cc4)nn(C)c3s2)CC1 125%
O=C(C1CCN(S(=O)(=O)Cc2ccccc2)CC1)N1CCCc2ccccc21 118%
COc1cccc(NC(=S)C(C#N)=C2N(C)c3ccccc3N2C)c1 122%
O=c1[nH]c(CSc2ncc(-c3ccc(F)cc3)n2Cc2ccco2)nc2ccccc12 122%
CCNCc1cc2cc(C)ccc2[nH]c1=O 120%
CCOC(=O)c1c(-c2cccc(C)c2)csc1NC(=O)c1c(-c2ccccc2)noc1C 122%
C/C(=N\c1nc2ccccc2n1C)c1cc(Cl)ccc1O 118%
CCCCC(=O)Nc1nc(C)c(-c2csc(Nc3ccc(Cl)cc3)n2)s1 133%
CN1CCN(c2ccc([N+](=O)[O-])c(Sc3nc4ccccc4[nH]3)c2)CC1 107%
Cc1cccc(N(CC(=O)N=Nc2c(O)[nH]c3ccccc23)S(C)(=O)=O)c1C 129%
Cn1cccc1C(=O)Nc1nccs1 132%
Cc1csc2ncc(C(=O)N(Cc3ccccc3)c3ccccn3)c(=O)n12 111%
CC(C)CNC(=O)COC(=O)/C=C/c1ccccc1[N+](=O)[O-] 126%
CSc1nc(N(C)NC(=O)c2cccc(C)c2)c2ccccc2n1 112%
C/C(=N\NC(=O)CNc1cccc2ccccc12)c1ccc(Br)s1 98.2%
CSCCC(NC(=O)c1ccco1)C(=O)OCC(=O)Nc1ncc(Cl)c(C)c1Cl (stereo not given) 124%
Cc1ccc(S(=O)(=O)Nc2nc3ccccc3nc2N2CCc3ccccc3C2)cc1 124%
Oc1c(C=Nc2cccc3nsnc23)ccc2ccccc12 129%
COc1ccccc1C1C2=C(COC2=O)Nc2cc3c(cc21)OCO3 (stereo not given) 124%
Cc1ccc(Nc2nc(-c3sc(NC(=O)c4ccccc4)nc3C)cs2)cc1 122%
COc1cc(OC)cc(C(=O)N[C@H](C(=O)Nc2nc3ccccc3[nH]2)C(C)C)c1 108%
Cc1ccc(-c2cc(C(=O)Nc3nn[nH]n3)c3ccccc3n2)c(C)c1 121%
COC(=O)c1[nH]c2cccc(C)c2c1NC(=O)CN1CCCc2ccccc21 128%
COc1ccccc1-c1nnc(SCC(=O)N2CC(C)CC(C)C2)o1 (stereo not given) 117%

Potentiation (% of control), active:
CCCS(=O)(=O)Nc1c(C(=O)O)[nH]c2ccccc12 170%
Cc1cccc(C(=O)Nc2nnc(Cc3c[nH]c4ccccc34)s2)c1 150%
COc1ccc(Cl)cc1NC(=O)c1oc(C)nc1C 147%
CCSc1nnc(-c2cc3c(s2)-c2ccccc2CC3)o1 162%
CSc1nc2sc3c(c2c(=O)[nH]1)CCc1ccccc1-3 142%
Cc1ccc(N=Nc2c(C)[nH]n(-c3ccccc3)c2=O)cc1 147%
N#Cc1c(C(F)(F)F)cc(-c2ccc(Cl)cc2)nc1SCC(=O)O 159%
COC(=O)c1[nH]c2ccccc2c1NC(=O)CN1CCCc2ccccc21 153%
CCOC(=O)C1CCN(c2ncnc3c2oc2ccc(Br)cc23)CC1 138%
Cc1nc2ccccc2cc1O 146%
C=CCCC(=O)Nc1nc(C)c(-c2csc(Nc3ccc(Cl)cc3)n2)s1 135%
Cn1nc(-c2ccc(Cl)cc2)c2cc(C(=O)NCc3ccco3)sc21 153%
CN1C(=O)/C(=C\c2cc(Br)cs2)c2ccccc21 190%
O=C1CCCN1CCCNc1ncnc2c1[nH]c1ccccc12 144%
COc1ccc(-c2c3c(=O)n(C)c(=O)n(C)c3cn2-c2cccc(OC)c2)cc1 158%
COc1ccc(C2c3[nH]c4ccccc4c3CCN2CCCn2cccn2)cc1C (stereo not given) 142%
COc1ccc([N+](=O)[O-])cc1C1NN=C(c2cccc3ccccc23)S1 (stereo not given) 138%
Oc1cccc(C2c3[nH]c4ccccc4c3CCN2Cc2cnn(-c3ccccc3)c2)c1 (stereo not given) 137%
c1ccc(-c2cn3c(n2)CCc2ccc4cccnc4c2-3)cc1 139%
COCCCNc1nc2c(-c3cccc(C(F)(F)F)c3)nnn2c2ccccc12 134%
O=C(O)CSCc1nc2ccccc2s1 154%
Cc1ccc(NC(=O)c2cc([N+](=O)[O-])ccc2Cl)c(O)c1 158%
COc1ccccc1-c1nnc(NC(=O)c2ccc3ncsc3c2)o1 147%
COc1cccc(/C=C(/CC(=O)Nc2ccc(N3CCOCC3)cc2)c2nc3ccccc3s2)c1 146%
OC(COc1ccc2ccccc2c1)CN1CCOCC1 (stereo not given) 157%
Cc1ccc(OCc2nnc(SC3CCc4ccccc4C3=O)n2C)cc1 (stereo not given) 151%
Cc1ccc(C2=NN(C)c3nc4ccccc4n3C2)cc1 151%
O=C(Nc1cc(C(F)(F)F)ccc1Cl)c1cc(C2CC2)on1 145%
COc1ccc(C)cc1NC(=O)c1[nH]c(C)c(C(C)=O)c1C 144%
COc1cc(NS(=O)(=O)c2ccc(N/C=C(\C=O)c3nc4cc(Cl)ccc4o3)cc2)nc(OC)n1 144%
CC(=O)Nc1ccc(NC(=O)COc2ccccc2C(=O)Nc2cccc(Cl)c2Cl)cc1 143%
NC(=O)CSc1c[nH]c2ccccc12 165%
CCOC(=O)N1CCN(CC(=O)Nc2cc(C)nn2-c2nc3ccccc3s2)CC1 140%
COc1nc(N=C(N)N)nc2c(C)cccc12 144%
CCn1c(SCC(=O)N/N=C/C=C/c2ccccc2[N+](=O)[O-])nnc1-c1ccccc1 137%
C=CCn1c(-c2ccccc2OCC)n[nH]c1=S 178%
N#Cc1ccccc1NC(=O)COc1c(Br)cc(Br)c2cccnc12 162%
CCOc1ccc(C2c3[nH]c4ccccc4c3CCN2Cc2cn(CC)nc2C)cc1 (stereo not given) 143%
Oc1cccc2ccc(/C=C/c3ccc(Br)s3)nc12 169%
Cc1ccc(/C=N/NC(=O)COc2ccccc2-c2ccccc2)cc1 135%
CCOC(=O)CN(C)Cc1c[nH]c2ccccc12 157%
Cc1cccc(C(=O)N2CCc3c([nH]c4ccccc34)C2CC(C)C)n1 (stereo not given) 159%
Cc1nc(N=C(N)N)nc2c(C)cccc12 172%
